Bioassay records from PubChem.
RanGTP-Imp inh: disruptors of Ran-importin-beta complex formation – biochemical, FRET, CFP-Ran, YFP-importin-beta, homogeneous, primary screen. 300,000 tested, 1.1% active. inhibition, % (concentration not given with the values). AID 2216. cell-free CFP-Ran/YFP-importin-beta FRET ratio;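 active means more than half of the replicate wells show a fall in the fluorescence ratio signal beyond about 16%, limit read from the data, passing the limit was not always enough; inconclusive means exactly half of the replicate wells pass the set limit; inactive means fewer than half of replicates pass the limit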
Hck Nef HTS: inhibitors of human Hck kinase activated by Nef | AID 463187 | Recombinant Hck-YEEI plus Nef, Z-Lyte FRET kinase assay | P08631 | 220,000 tested, 0.68% active | inhibition, % at 20 µM;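 active means Hck-Nef kinase inhibition above about 50%, limit read from the data; inactive means inhibition below that limit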
Target sequence (P08631 whole entry, looked up): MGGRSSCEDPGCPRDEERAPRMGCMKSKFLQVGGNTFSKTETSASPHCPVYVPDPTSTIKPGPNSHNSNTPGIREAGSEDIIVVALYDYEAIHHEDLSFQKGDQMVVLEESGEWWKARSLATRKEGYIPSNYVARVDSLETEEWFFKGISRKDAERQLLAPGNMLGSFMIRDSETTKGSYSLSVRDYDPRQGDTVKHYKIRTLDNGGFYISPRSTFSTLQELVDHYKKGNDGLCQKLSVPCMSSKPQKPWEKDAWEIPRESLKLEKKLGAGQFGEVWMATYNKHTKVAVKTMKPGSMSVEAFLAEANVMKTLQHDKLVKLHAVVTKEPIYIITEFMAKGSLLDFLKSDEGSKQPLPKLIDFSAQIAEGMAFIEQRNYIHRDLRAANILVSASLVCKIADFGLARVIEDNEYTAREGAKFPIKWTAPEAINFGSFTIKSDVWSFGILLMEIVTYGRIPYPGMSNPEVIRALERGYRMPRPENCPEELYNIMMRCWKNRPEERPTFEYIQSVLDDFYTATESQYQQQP
CaV13 ICDI inh: Primary screen for inhibitors of IQ motif and Ca2+-dependent inactivation inhibitor domain binding in CACNA1D, Förster resonance energy transfer in living cells, …; HEK cells, CFP/YFP FRET ICDI-IQ, plate reader, 10 min; percent FRET-ratio fall versus neutral wells; inhibition, % at 12.3 µM; 340,000 tested, 0.098% active; AID 743397;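 active means mean replicate inhibition of at least 30% and at least 1% of replicates passing that level; inconclusive means only one of the two criteria is met; inactive means neither criterion is met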
Runt-CBFb FRET: inhibitors of human RUNX1 Runt domain binding to CBFb | 220,000 tested, 0.46% active | Cerulean-Runt/Venus-CBFb FRET ratio 530/480, 1 h | Q01196+Q13951 | inhibition, % at 20 µM;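 active means inhibition over about 50% at 20 µM in the single-dose screen, limit read from the data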
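Buffer or medium: Tris pH 7.5 buffer with BSA. Assay system: Cerulean-labeled Runt domain protein. Amount: each fluorescent fusion protein 100 nM. Read-out basis: loss of energy transfer signal. Incubation: 1 h compound exposure, room temperature. Probe or stimulus: Venus-CBFb binding partner, 100 nM. Detection: FRET, excitation 422 nm, emission at 530 and 480 nm.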
Runt-SMMHC FRET: Runt domain-CBFb-SMMHC interaction inhibition; Cerulean-Runt/Venus-CBFb-SMMHC FRET ratio 530/480, 1 h; inhibition, % at 20 µM; 220,000 tested, 0.74% active;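 active means mean inhibition across duplicate retests at 20 µM reaching about 50%, limit read from the data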;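 further: inhibitors lower the FRET ratio by blocking Runt binding to CBFb-SMMHC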
Hits are given with their value; . = inactive; ? = inconclusive; / = no result given; + = active, no number. An excerpt weighted towards active compounds, which were near 1.5% of everything screened.

SMILES	RanGTP-Imp inh	Hck Nef HTS	CaV13 ICDI inh	Runt-CBFb FRET	Runt-SMMHC FRET
CCCCCOC(=O)CSc1nnc(-c2cc(OC)c(OC)c(OC)c2)o1	.	.	.	.	.
CCn1nc(NS(=O)(=O)c2ccc([N+](=O)[O-])cc2)c2cc3cccc(C)c3nc21	.	/	.	/	/
CN1c2ccc(Cl)cc2C(=O)NC1C1CC=CCC1 (centres undefined)	30	.	44	.	95
Cc1onc(-c2ccccc2)c1C(=O)Nc1sc2c(c1C(N)=O)CCC2	50.8	.	.	.	.
CCCN1CCc2c(sc(NC(=O)CCS(=O)(=O)c3ccccc3)c2C(N)=O)C1	152.6	/	/	/	/
CN1C(=O)N(CC(=O)N2CCN(S(=O)(=O)c3ccc(Cl)s3)CC2)C(=O)C12CCCCC2	/	/	.	/	/
CC1(OC(=O)C2CCCC2)C(=O)C=C2C=C(c3ccsc3)N(C(CO)CO)C=C2C1=O (centres undefined)	18	.	.	.	.
CCN1CCc2c(sc(NC(=O)CN3C(=O)c4ccccc4C3=O)c2C(N)=O)C1	.	.	.	62	102
COC(=O)c1cc2c(=O)n3ccccc3nc2n(C)c1=N	/	/	/	.	.
CC1=NN(C(C#N)c2ccccc2C)C(C)(C)C1 (centres undefined)	.	.	.	75	.
CC(Nc1nc(-c2ccc3c(c2)NC(=O)CO3)cs1)c1ccccc1 (centres undefined)	.	137	.	.	.
CN(CC(=O)Nc1ccc(Cl)cc1)C(=O)c1sccc1-c1ccccc1	/	/	.	/	/
Cc1cccc(OCC2CCCN(Cc3nc(C4CC4)no3)C2)c1 (centres undefined)	.	.	.	.	.
CCn1nc(NC(=O)C(C)(C)C)c2cc3cccc(C)c3nc21	47	/	.	/	/
CCOc1ccc(NC(=O)CCC(=O)NNC(=O)COc2ccc(C)cc2Br)cc1	.	/	.	/	/
N#CC1=C(N)Oc2cc3ccccc3cc2C1c1cccnc1 (centres undefined)	.	.	/	.	.
CCOC(=O)c1nn2c(C(F)(F)F)cc(-c3ccc(OC)cc3)nc2c1Br	.	/	.	/	/
CSc1nc(NCCOCCO)c2sc3nc(-c4ccco4)c4c(c3c2n1)CCC4	?	81	.	.	.
O=C(NCc1ccccc1)c1nncc(-c2ccccc2)n1	/	/	.	/	/
Cc1cc(C)cc(OCC(=O)Nc2cccc(S(=O)(=O)NC3=NCCC3)c2)c1	/	/	.	/	/
CCOC(=O)c1c2ccc(OCC(=O)N/N=C/c3ccc(Cl)cc3)cc2n2ccccc12	41.2	.	.	/	.
COc1ccc(-c2ccc(-c3noc(C4CCCCC4)n3)c(OC)n2)cc1	19	.	/	.	.
c1cnn(Cc2cnc(N3CCOCC3)s2)c1	.	.	.	.	.
CCOCCCNc1nc2c(-c3ccccc3)nnn2c2ccccc12	34	.	.	.	.
COCCCOc1cc(NCc2ccccc2)c2ncn(C(C)C)c2c1	/	/	122.4	/	/
SMILES	RanGTP-Imp inh	Hck Nef HTS	CaV13 ICDI inh	Runt-CBFb FRET	Runt-SMMHC FRET
CCCCCn1c(=NC(=O)c2cccnc2)c(C#N)cc2c(=O)n3cccc(C)c3nc21	144	/	.	/	/
CCCn1nc(NC(C)=O)c2cc3cccc(C)c3nc21	69	/	.	/	/
CCOC(=O)N(Cc1ccccc1)Cc1ccc(C(=O)N[C@@H](Cc2ccccc2)C(=O)O)cc1	.	/	.	/	/
CC1Cc2cc(S(=O)(=O)N3CCC(C(N)=O)CC3)ccc2N1C(=O)C1CC1 (centres undefined)	18.2	/	.	/	/
CN(C)Cc1c(O)ccc2c(=O)c(-c3ccccc3Cl)c(C(F)(F)F)oc12	.	/	.	/	/
COc1cc(C2C(C#N)=C(N)Oc3cc(O)ccc32)cc(OC)c1OC (centres undefined)	68.9	.	.	.	.
CCCC(=Nc1ccccc1OC)C1=C(O)CC(c2ccccc2)CC1=O (centres undefined)	.	.	.	.	.
Cc1ccc(C2=N/C(=C\N(C)C)C(=O)O2)cc1	16.9	.	.	.	.
COCCN1C(=O)c2ccccc2C1c1nc2ccccc2[nH]1 (centres undefined)	/	/	.	/	/
COC(=O)CCC(=O)OC1(C)C(=O)C=C2C=C(C3CC3)N(Cc3ccc4c(c3)OCO4)C=C2C1=O (centres undefined)	.	.	.	.	.
O=C(NCc1ccccc1)C12CC3CC(CC(C3)C1)C2	.	.	.	.	.
CCOC(=O)c1c(NC(=O)CCS(=O)(=O)c2ccccc2)sc2c1CCN(C(C)C)C2	127.0	/	/	/	/
COc1ccc(NC(=O)C2=NN(c3ccccc3)C(=O)CC2)cn1	/	/	.	/	/
CCNC(=O)N1C(CC(=O)OCC)C(=O)NC2CCCCC21 (centres undefined)	.	.	.	.	.
CCN(CC)c1ccc2ccc(=O)oc2c1	95.5	113.6	?	.	91.5
CC(OC(=O)CCNS(=O)(=O)c1cccs1)C(=O)Nc1ccc(S(N)(=O)=O)cc1 (centres undefined)	/	/	.	/	/
O=C(CN(C(=O)CCC(=O)Nc1nccs1)c1ccc(F)cc1)NCCc1ccccc1	.	/	.	/	/
CC1(C)C2CCC1(C)C(SC(=N)N)C2 (centres undefined)	/	/	.	/	/
Nn1c(Cc2ccccc2)nc2cc(Cl)ccc2c1=O	.	/	.	/	/
CCOc1cc(C(=O)N2CCC3(CC2)NCCc2[nH]cnc23)cc(OCC)c1OCC	.	/	.	/	/
COc1cc(C(c2c(C(=O)O)[nH]c3ccccc23)c2c(C(=O)O)[nH]c3ccccc23)ccc1OCc1ccccc1	.	/	103	/	/
Cc1ccc2oc(-c3ccc(NC(=O)c4ccc5c(c4)OCO5)cc3)nc2c1	.	.	.	67.3	.
CCN(Cc1nc(-c2ccc(OC)c(OC)c2)no1)C(=O)c1ccoc1C	.	/	.	/	/
Cc1c(NC(C)C)c(=O)n(-c2ccccc2)n1C	/	/	.	/	/
Cc1cccc(N2CCN(C(=O)c3ccc(Cl)c(NC4=NC5CS(=O)(=O)CC5S4)c3)CC2C)c1 (centres undefined)	.	/	.	/	/
SMILES	RanGTP-Imp inh	Hck Nef HTS	CaV13 ICDI inh	Runt-CBFb FRET	Runt-SMMHC FRET
CCOc1cc(C2C(C#N)=C(N)SC(N)=C2C#N)ccc1OCCN1CCOCC1	?	.	.	.	.
O=C(c1cccc(Cl)c1)N1CCC(=O)N(C(COCc2ccccc2)Cc2ccccc2)CC1 (centres undefined)	.	.	55	.	.
O=C(O)c1ccc(/C=C2\SC(=S)N(Nc3ccccc3)C2=O)cc1	.	.	.	.	.
C=CCn1c(=N)c(C#N)cc2c(=O)n3ccccc3nc21	+	.	33	.	75
CCCCN(CCCC)c1nc2ccccc2nc1C(C#N)C(=O)NCCCOC (centres undefined)	31.6	.	/	.	.
Cc1ccc(Nc2cc(C)c3ccc(O)cc3n2)cc1C	.	.	.	.	.
N#C/C(=C(/O)COC(=O)CCc1ccc(S(=O)(=O)N2CCOCC2)cc1)c1nc2ccccc2[nH]1	29	.	/	.	.
Nc1cccc2c1C(=O)N(C(=O)c1cccc(S(=O)(=O)N3CCCC3)c1)C2=O	.	.	.	.	61.6
O=c1oc2cc(O)ccc2c2c1CCCC2	.	.	.	.	108
O=Cc1sc([O-])nc1-[n+]1ccc2ccccc2c1	28	.	/	.	.
CCOC(=O)C1=C[C@@H](c2ccccc2)N(S(=O)(=O)c2ccc(C)cc2)[C@H]1c1cccc(Cl)c1	/	/	.	/	/
CC1C2(C)OCC(C#N)(C(=N)O2)C1(C#N)C#N (centres undefined)	.	.	/	.	51
Cc1cccc2cc(C#N)c(SCC(=O)N3CCC(C)CC3)nc12	.	.	.	.	.
